Experimental data taken from ChEMBL document CHEMBL4396889, “From Inhibition to Degradation: Targeting the Antiapoptotic Protein Myeloid Cell Leukemia 1 (MCL1)” (J Med Chem, 2019).
The source made the active and inactive calls. The rule behind the calls is not given here.

Experiments:
[1] = molecular target: T1, Protein cereblon/Induced myeloid leukemia cell differentiation protein Mcl-1 (Homo sapiens) (UniProt Q07820+Q96SW2); assay: Protac activity at Cereblon/MCL1 in human OPM2 cell lysate assessed as induction of MCL1 polyubiquitination incubated for 3 hrs by SDS-PAGE/immunoblot analysis; type: subcellular
T1 sequence (Q07820 whole entry, looked up): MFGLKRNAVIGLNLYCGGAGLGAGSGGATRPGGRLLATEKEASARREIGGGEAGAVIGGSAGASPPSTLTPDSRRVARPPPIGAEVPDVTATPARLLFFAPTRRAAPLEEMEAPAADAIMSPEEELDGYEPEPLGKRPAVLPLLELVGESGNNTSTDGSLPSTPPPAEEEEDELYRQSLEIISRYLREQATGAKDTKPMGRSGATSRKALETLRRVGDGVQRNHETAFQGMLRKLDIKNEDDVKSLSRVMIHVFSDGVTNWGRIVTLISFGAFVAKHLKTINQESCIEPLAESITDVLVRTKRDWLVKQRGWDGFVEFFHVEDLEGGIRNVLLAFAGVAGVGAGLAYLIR
T1 sequence (Q96SW2 whole entry, looked up): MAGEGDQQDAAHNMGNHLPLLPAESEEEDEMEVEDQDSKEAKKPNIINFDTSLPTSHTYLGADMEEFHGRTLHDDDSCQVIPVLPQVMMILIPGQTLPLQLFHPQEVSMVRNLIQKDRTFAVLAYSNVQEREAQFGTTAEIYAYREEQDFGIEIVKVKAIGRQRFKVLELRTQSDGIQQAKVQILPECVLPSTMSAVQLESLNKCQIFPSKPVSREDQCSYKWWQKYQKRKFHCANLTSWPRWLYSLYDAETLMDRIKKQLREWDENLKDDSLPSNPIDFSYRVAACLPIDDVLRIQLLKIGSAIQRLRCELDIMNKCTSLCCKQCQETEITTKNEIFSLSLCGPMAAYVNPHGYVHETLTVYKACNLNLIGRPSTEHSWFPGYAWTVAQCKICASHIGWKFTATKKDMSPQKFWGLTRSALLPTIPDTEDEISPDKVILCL
Summary of the method: (§1)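 In vitro ubiquitinylation reactions; the target (MCL1 or BRD4) was then immunoprecipitated and the immunoprecipitate immunoblotted for ubiquitin.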

[2] = molecular target: T2, Induced myeloid leukemia cell differentiation protein Mcl-1 (Homo sapiens, UniProt Q07820); assay: Binding affinity to MCL1 long isoform in human OPM2 incubated overnight using biotin labelled compound by streptavidin based immunoprecipitation method
T2 sequence (Q07820 whole entry, canonical isoform): as the sequence (Q07820 whole entry, looked up) above

[3] = molecular target: T2, Induced myeloid leukemia cell differentiation protein Mcl-1; assay: Binding affinity to MCL1 short isoform in human OPM2 incubated overnight using biotin labelled compound by streptavidin based immunoprecipitation method
[4] = molecular target: T1, Protein cereblon/Induced myeloid leukemia cell differentiation protein Mcl-1 (Homo sapiens); assay: Protac activity at Cereblon/MCL1 in human HeLa cell lysate assessed as MCL1 degradation incubated for 3 hrs by SDS-PAGE/immunoblot analysis; type: subcellular
[5] = molecular target: T1, Protein cereblon/Induced myeloid leukemia cell differentiation protein Mcl-1 (Homo sapiens); assay: Protac activity at Cereblon/MCL1 in human OPM2 cells after 48 hrs by immunoblot analysis; type: cell-based
Summary of the method: (§2)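 OPM2 multiple myeloma cells, wild type or CRBN-knockout, were treated for 48 h with degrader or DMSO vehicle. MCL1 long and short isoforms were detected by immunoblot and levels compared with DMSO controls.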

[6] = molecular target: Protein cereblon/Bromodomain-containing protein 4 (Homo sapiens) (UniProt O60885+Q96SW2); assay: Protac activity at Cereblon/BRD4 in human OPM2 cell lysate assessed as induction of BRD4 polyubiquitination incubated for 3 hrs by SDS-PAGE/immunoblot analysis; type: subcellular; summary of the method: as §1
Chain of Protein cereblon/Bromodomain-containing protein 4 (Homo sapiens) (Q96SW2 whole entry, looked up, other chains not shown): as the sequence (Q96SW2 whole entry, looked up) above

[7] = Half-life in human liver microsome pre-incubated for 10 mins followed by addition of NADPH regenerating system after 5 to 60 mins by LC/MS/MS analysis; type: ADME; settings: liver microsomes
[8] = molecular target: T1, Protein cereblon/Induced myeloid leukemia cell differentiation protein Mcl-1 (Homo sapiens); assay: Protac activity at Cereblon/MCL1 long isoform in wild type human OPM2 cells at 250 nM after 48 hrs by immunoblot analysis relative to control; type: cell-based; summary of the method: as §2
[9] = molecular target: T2, Induced myeloid leukemia cell differentiation protein Mcl-1; assay: Induction of MCL1 short isoform degradation in CRBN-/- human OPM2 cells assessed as protein abundance at 50 nM after 48 hrs by immunoblot analysis relative to control; type: cell-based; summary of the method: as §2
[10] = molecular target: T2, Induced myeloid leukemia cell differentiation protein Mcl-1; assay: Induction of MCL1 long isoform degradation in CRBN-/- human OPM2 cells assessed as protein abundance at 250 nM after 48 hrs by immunoblot analysis relative to control; type: cell-based; summary of the method: as §2
[11] = molecular target: T2, Induced myeloid leukemia cell differentiation protein Mcl-1; assay: Induction of MCL1 short isoform degradation in CRBN-/- human OPM2 cells assessed as protein abundance at 100 nM after 48 hrs by immunoblot analysis relative to control; type: cell-based; summary of the method: as §2
[12] = molecular target: T1, Protein cereblon/Induced myeloid leukemia cell differentiation protein Mcl-1 (Homo sapiens); assay: Protac activity at Cereblon/MCL1 short isoform in wild type human OPM2 cells assessed as MCL1 short isoform abundance at 250 nM after 48 hrs by immunoblot analysis relative to control; type: cell-based
Summary of the method: (§3)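 OPM2 wild-type cells, run alongside the CRBN-/- line, were treated for 48 h with compound or DMSO. The MCL1 long and short isoforms were then measured by immunoblot against the DMSO control.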

[13] = molecular target: T1, Protein cereblon/Induced myeloid leukemia cell differentiation protein Mcl-1 (Homo sapiens); assay: Protac activity at Cereblon/MCL1 long isoform in wild type human OPM2 cells at 100 nM after 48 hrs by immunoblot analysis relative to control; type: cell-based; summary of the method: as §2
[14] = molecular target: T2, Induced myeloid leukemia cell differentiation protein Mcl-1; assay: Induction of MCL1 short isoform degradation in CRBN-/- human OPM2 cells assessed as protein abundance at 500 nM after 48 hrs by immunoblot analysis relative to control; type: cell-based; summary of the method: as §2
[15] = molecular target: T1, Protein cereblon/Induced myeloid leukemia cell differentiation protein Mcl-1 (Homo sapiens); assay: Protac activity at Cereblon/MCL1 short isoform in wild type human OPM2 cells assessed as MCL1 short isoform abundance at 100 nM after 48 hrs by immunoblot analysis relative to control; type: cell-based; summary of the method: as §3
[16] = molecular target: T1, Protein cereblon/Induced myeloid leukemia cell differentiation protein Mcl-1 (Homo sapiens); assay: Protac activity at Cereblon/MCL1 long isoform in wild type human OPM2 cells assessed as protein abundance at 50 nM after 48 hrs by immunoblot analysis relative to control; type: cell-based; summary of the method: as §2
[17] = molecular target: T2, Induced myeloid leukemia cell differentiation protein Mcl-1; assay: Induction of MCL1 short isoform degradation in CRBN-/- human OPM2 cells assessed as protein abundance at 250 nM after 48 hrs by immunoblot analysis relative to control; type: cell-based; summary of the method: as §2
[18] = molecular target: T2, Induced myeloid leukemia cell differentiation protein Mcl-1; assay: Induction of MCL1 long isoform degradation in CRBN-/- human OPM2 cells assessed as protein abundance at 100 nM after 48 hrs by immunoblot analysis relative to control; type: cell-based; summary of the method: as §2
[19] = molecular target: T2, Induced myeloid leukemia cell differentiation protein Mcl-1; assay: Induction of MCL1 long isoform degradation in CRBN-/- human OPM2 cells assessed as protein abundance at 50 nM after 48 hrs by immunoblot analysis relative to control; type: cell-based; summary of the method: as §2
[20] = molecular target: T2, Induced myeloid leukemia cell differentiation protein Mcl-1; assay: Binding affinity to His-tagged biotinylated human MCL1 by surface plasmon resonance method
[21] = molecular target: T1, Protein cereblon/Induced myeloid leukemia cell differentiation protein Mcl-1 (Homo sapiens); assay: Protac activity at Cereblon/MCL1 long isoform in wild type human OPM2 cells at 500 nM after 48 hrs by immunoblot analysis relative to control; type: cell-based; summary of the method: as §2
[22] = molecular target: T2, Induced myeloid leukemia cell differentiation protein Mcl-1; assay: Induction of MCL1 long isoform degradation in CRBN-/- human OPM2 cells assessed as protein abundance at 500 nM after 48 hrs by immunoblot analysis relative to control; type: cell-based; summary of the method: as §2
[23] = molecular target: T1, Protein cereblon/Induced myeloid leukemia cell differentiation protein Mcl-1 (Homo sapiens); assay: Protac activity at Cereblon/MCL1 short isoform in wild type human OPM2 cells assessed as MCL1 short isoform abundance at 500 nM after 48 hrs by immunoblot analysis relative to control; type: cell-based; summary of the method: as §3
[24] = molecular target: T1, Protein cereblon/Induced myeloid leukemia cell differentiation protein Mcl-1 (Homo sapiens); assay: Protac activity at Cereblon/MCL1 short isoform in wild type human OPM2 cells assessed as MCL1 short isoform abundance at 50 nM after 48 hrs by immunoblot analysis relative to control; type: cell-based; summary of the method: as §3

Cc1nn(C)c(COc2ccc(N3CCN(S(=O)(=O)N(C)C)CC3)cc2)c1-c1cccc2c(CCCOc3cccc4ccccc34)c(C(=O)O)n(CCN3CCN(C(=O)CCC(=O)NCCCOCCOCCOCCCNC(=O)COc4cccc5c4C(=O)N(C4CCC(=O)NC4=O)C5=O)CC3)c12 (stereo unspecified)
Activity [1]: Active

Cc1nn(C)c(COc2ccc(N3CCN(S(=O)(=O)N(C)C)CC3)cc2)c1-c1cccc2c(CCCOc3cccc4ccccc34)c(C(=O)O)n(CCN3CCN(C(=O)CCCC[C@@H]4SC[C@@H]5NC(=O)N[C@@H]54)CC3)c12
Activity [2]: Active | Activity [3]: Active

Cc1nn(C)c(COc2ccc(N3CCN(C(=O)CCCNC(=O)COc4cccc5c4C(=O)N(C4CCC(=O)NC4=O)C5=O)CC3)cc2)c1-c1cccc2c(CCCOc3cccc4ccccc34)c(C(=O)O)n(CCN3CCOCC3)c12 (stereo unspecified)
Activity [4]: inactive | Activity [5]: inactive

Cc1nn(C)c(COc2ccc(N3CCN(C(=O)CCC(=O)NCCCOCCOCCOCNC(=O)COc4cccc5c4C(=O)N(C4CCC(=O)NC4=O)C5=O)CC3)cc2)c1-c1cccc2c(CCCOc3cccc4ccccc34)c(C(=O)O)n(CCN3CCOCC3)c12 (stereo unspecified)
Activity [4]: inactive | Activity [5]: inactive

Cc1nn(C)c(COc2ccc(N3CCN(S(=O)(=O)N(C)C)CC3)cc2)c1-c1cccc2c(CCCOc3cccc4ccccc34)c(C(=O)NCCCCNC(=O)COc3cccc4c3C(=O)N(C3CCC(=O)NC3=O)C4=O)n(CCN3CCOCC3)c12 (stereo unspecified)
Activity [4]: inactive

Cc1nn(C)c(COc2ccc(N3CCN(C(=O)COc4cccc5c4C(=O)N(C4CCC(=O)NC4=O)C5=O)CC3)cc2)c1-c1cccc2c(CCCOc3cccc4ccccc34)c(C(=O)O)n(CCN3CCOCC3)c12 (stereo unspecified)
Activity [4]: inactive | Activity [5]: inactive

Cc1sc2c(c1C)C(c1ccc(Cl)cc1)=N[C@@H](CC(=O)NCCCCNC(=O)COc1cccc3c1C(=O)N(C1CCC(=O)NC1=O)C3=O)c1nnc(C)n1-2 (stereo partly specified)
Activity [6]: Active

Cc1nn(C)c(COc2ccc(N3CCN(S(=O)(=O)N(C)C)CC3)cc2)c1-c1cccc2c(CCCOc3cccc4ccccc34)c(C(=O)O)n(CCN3CCOCC3)c12
half-life [7]: 21.7 min | Activity [8]: 237% | Activity [9]: 100% | Activity [10]: 162% | Activity [11]: 111% | Activity [12]: 287% | Activity [13]: 195% | Activity [14]: 286% | Activity [15]: 148% | Activity [16]: 140% | Activity [17]: 154% | Activity [18]: 152% | Activity [19]: 140% | Kd [20]: 19 nM | Activity [21]: 275% | Activity [22]: 183% | Activity [23]: 374% | Activity [24]: 110%

Cc1nn(C)c(COc2ccc(N3CCN(C(=O)CCC(=O)NCCCOCCOCCOCCCNC(=O)CCCC[C@@H]4SC[C@@H]5NC(=O)N[C@@H]54)CC3)cc2)c1-c1cccc2c(CCCOc3cccc4ccccc34)c(C(=O)O)n(CCN3CCOCC3)c12
Activity [2]: Active | Activity [3]: Active
